Compounds with a hit are over-represented: about 1.8% of the library has one in this group of screens.
M5 PAM = human M5 muscarinic receptor positive allosteric modulators, primary screen, CHO-K1 cells, Fluo-8 calcium fluorescence. Muscarinic acetylcholine receptor M5 (Homo sapiens), P08912. CHO-K1 hM5, ACh EC20 PAM; 0% = ACh EC20, 100% = ACh EC100. activation, % at 3 µM. actives 0.3% (n = 360,000). AID 624038, 2012;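 active means activation above the run cutoff, the mean activation of all test compounds plus 3 SD, cut at about 18% in these data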
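Assay system – human M5 receptor in CHO-K1 cells · Read-out – % activation, ACh-normalized · Technique – Fluo-8 calcium fluorescence · Dosing – single-point, 3 µM nominal · Incubation – Fluo-8 loading 80 min at 37 °C plus 30 min room temperature · Repeats – singlicate, one well per test compound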
CHRM4 agonist = human M4 muscarinic receptor agonists, primary screen, CHO-K1 cells, Fluo-8 calcium fluorescence; Muscarinic acetylcholine receptor M4 (Homo sapiens), P08173; CHO-K1 hM4/Gqi5; vehicle 0%, full acetylcholine response 100%; activation, % at 3 µM; actives 0.14% (n = 360,000); AID 624127, 2012;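 active means activation above the run mean over all test wells plus 3 SD, cut at about 32% in these data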;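 further: peak over basal fluorescence ratio per well then scaled between controls; 0% = DMSO wells and 100% = acetylcholine at EC100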
Target sequence (P08173 whole entry, looked up): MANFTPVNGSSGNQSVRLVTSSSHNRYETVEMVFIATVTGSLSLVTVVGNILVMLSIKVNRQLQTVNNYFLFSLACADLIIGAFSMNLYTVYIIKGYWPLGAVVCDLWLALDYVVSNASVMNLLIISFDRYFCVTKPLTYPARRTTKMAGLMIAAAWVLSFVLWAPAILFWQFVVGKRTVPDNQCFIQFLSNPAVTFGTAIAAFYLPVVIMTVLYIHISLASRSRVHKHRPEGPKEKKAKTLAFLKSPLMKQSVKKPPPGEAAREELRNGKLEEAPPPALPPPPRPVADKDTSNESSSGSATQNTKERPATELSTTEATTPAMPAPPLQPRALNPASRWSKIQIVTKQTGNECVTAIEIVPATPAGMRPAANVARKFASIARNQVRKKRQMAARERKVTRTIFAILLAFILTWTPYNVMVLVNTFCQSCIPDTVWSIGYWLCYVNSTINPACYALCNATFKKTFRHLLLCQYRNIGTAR
M5 ag = human M5 muscarinic receptor agonists, primary screen, CHO-K1 cells, Fluo-8 calcium fluorescence. Muscarinic acetylcholine receptor M5 (Homo sapiens), P08912. CHO-K1 hM5 cells; 0% DMSO wells, 100% maximal acetylcholine response. activation, % at 3 µM. actives 0.19% (n = 360,000);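 active means activation above the run's mean over test compounds plus 3 SD, cut at about 23% in these data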;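 further: signal is peak over basal fluorescence ratio across the kinetic read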
M4 PAM = human M4 muscarinic receptor positive allosteric modulators, primary screen, CHO-K1 cells, Fluo-8 calcium fluorescence; Muscarinic acetylcholine receptor M4 (Homo sapiens), P08173; CHO-K1 hM4/Gqi5, ACh EC20; 0% = ACh EC20, 100% = maximal ACh; activation, % at 3 µM; actives 0.4% (n = 360,000);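 active means activation above its plate's cutoff, the mean activation of sample wells plus 3 SD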
M5 antag = human M5 muscarinic receptor antagonists, primary screen, CHO cells, Fluo-8 calcium fluorescence | Muscarinic acetylcholine receptor M5 (Homo sapiens), P08912 | CHO-hM5 cells, ACh EC80 | inhibition, % at 3 µM | actives 0.59% (n = 360,000) | AID 624040, 2012;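 active means inhibition above a per-plate cutoff, the mean of that plate's test compounds plus 3 SD, cut at about 27% in these data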;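 further: 0% = acetylcholine EC80 with DMSO and 100% = DMSO without agonist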
CHRM4 antagonist = human M4 muscarinic receptor antagonists, primary screen, CHO cells, Fluo-8 calcium fluorescence. CHO-hM4 cells, ACh EC80. Muscarinic acetylcholine receptor M4 (Homo sapiens), P08173. inhibition, % at 3 µM. actives 0.73% (n = 360,000);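 active means inhibition above its plate's cutoff, the mean inhibition of sample wells plus 3 SD, cut at about 27% in these data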;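 further: 0% = acetylcholine EC80 with DMSO and 100% = DMSO without agonist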
* = called active by the depositor.

Screening O=C(Nn1cnnc1)c1ccc(Cl)c(Cl)c1 returned M5 PAM -1, CHRM4 agonist 0, M5 ag -2, M4 PAM 0, M5 antag 8 and CHRM4 antagonist -3.
Screening O=C(N/N=C/c1ccccc1)c1ccc(NC(=O)c2ccc(F)cc2)cc1 returned M5 PAM 20*, CHRM4 agonist 13, M5 ag 0, M4 PAM 24*, M5 antag 17 and CHRM4 antagonist 16.
`CCn1c(COc2ccc(C)cc2)nnc1SCC(=O)C(C)(C)C` gave M5 PAM 2, CHRM4 agonist 2, M5 ag -1, M4 PAM -2, M5 antag -5 and CHRM4 antagonist -9.
For O=C(Nc1ccccc1)N(c1ccccc1)C1C=CS(=O)(=O)C1 (configuration not stated) the results were M5 PAM -5, CHRM4 agonist -1, M5 ag -2, M4 PAM -11, M5 antag 6 and CHRM4 antagonist 45*.
Screening O=C(Nc1ccc(Cl)cc1)Nc1nnc(CSc2ccc(Cl)cc2)s1 returned M5 PAM 0, CHRM4 agonist 2, M5 ag 0, M4 PAM -4, M5 antag -6 and CHRM4 antagonist 6.
OCCC1CN(Cc2nc(-c3ccccc3)cs2)CCN1C1CCCC1 (configuration not stated) was read as M5 PAM -9, CHRM4 agonist 1, M5 ag -14, M4 PAM -57, M5 antag 11 and CHRM4 antagonist 53*.
For O=C(O)c1cccc(N2C(=O)c3cccc4c(Cl)ccc(c34)C2=O)c1 the results were M5 PAM -2, CHRM4 agonist 2, M5 ag -2, M4 PAM 7, M5 antag -4 and CHRM4 antagonist 1.
CN1CCN(C(=O)c2ccc3c(Cl)c4c(nc3c2)CCCC4)CC1 was read as M5 PAM 5, CHRM4 agonist 1, M5 ag -3, M4 PAM 15*, M5 antag 10 and CHRM4 antagonist 6.
`CC1(C(=O)Nc2ccccc2)CCN1C(=O)Cc1ccc(-c2ccccc2)cc1` (configuration not stated) gave M5 PAM -10, CHRM4 agonist 10, M5 ag 5, M4 PAM -5, M5 antag 14 and CHRM4 antagonist -3.
Screening COc1ccc(/C=C/c2ccc3ccccc3[n+]2C)cc1OC returned M5 PAM -4, CHRM4 agonist 1, M5 ag -7, M4 PAM -4, M5 antag 0 and CHRM4 antagonist -17.
Screening CC(=O)c1c(C)[nH]c(C(=O)O)c1C returned M5 PAM -4, CHRM4 agonist 1, M5 ag -7, M4 PAM -6, M5 antag 2 and CHRM4 antagonist -1.
Cc1cc(/C=C(\C#N)C(=O)NC2CCCCCC2)c(C)n1C was read as M5 PAM 4, CHRM4 agonist 1, M5 ag 0, M4 PAM 23*, M5 antag -5 and CHRM4 antagonist 6.
Screening CSc1nc(N)nc(SCC(=O)Nc2ccc(Cl)cc2)c1C#N returned M5 PAM -12, CHRM4 agonist 9, M5 ag 7, M4 PAM -12, M5 antag 11 and CHRM4 antagonist 8.
Screening O=C(NCCCc1ccccc1)[C@@H]1Cc2ccccc2CN1 returned M5 PAM -5, CHRM4 agonist 1, M5 ag -3, M4 PAM -2, M5 antag 2 and CHRM4 antagonist -10.
`CCOC(=O)c1nnc(-c2ccccc2)nc1Sc1ccccc1Cl` gave M5 PAM -2, CHRM4 agonist 0, M5 ag 0, M4 PAM 1, M5 antag 29* and CHRM4 antagonist -11.
`CCCCn1c(N)c(N(CCOC)C(=O)C2CCN(S(=O)(=O)c3ccc(C)cc3C)CC2)c(=O)[nH]c1=O` gave M5 PAM -2, CHRM4 agonist 1, M5 ag 3, M4 PAM 24*, M5 antag 1 and CHRM4 antagonist 2.
`CC(NC(=O)Nc1ccc(Cl)c(Cl)c1)C(c1ccccc1)N1CCOCC1` (configuration not stated) gave M5 PAM -16, CHRM4 agonist 73*, M5 ag 18, M4 PAM -7, M5 antag 31* and CHRM4 antagonist 6.
`Cn1cc([C@]2(O)C(=O)Nc3ccccc32)c2ccccc21` gave M5 PAM -1, CHRM4 agonist 3, M5 ag 1, M4 PAM 4, M5 antag -4 and CHRM4 antagonist 5.
CC[C@@H](C)[C@@H]1CN([C@@H](C)CN2CCC[C@H]2CN2C(N)=NC[C@H]2CC(C)C)C(=N)N1CCCC1CCCC1 was read as M5 PAM -4, CHRM4 agonist 0, M5 ag -3, M4 PAM -12, M5 antag -8 and CHRM4 antagonist 8.
`O=C(NCc1ccccc1)c1cc[n+](CC(=O)c2cccs2)cc1` gave M5 PAM 0, CHRM4 agonist 1, M5 ag 2, M4 PAM -4, M5 antag -1 and CHRM4 antagonist 1.
`CC1CN(C(=O)CSc2nnc(-c3ccccc3)o2)CC(C)O1` (configuration not stated) gave M5 PAM 22*, CHRM4 agonist 1, M5 ag -2, M4 PAM 17, M5 antag -3 and CHRM4 antagonist -10.
For COc1ccc(OC)c(-c2csc(NC(=O)Cc3ccccc3F)n2)c1 the results were M5 PAM -2, CHRM4 agonist 0, M5 ag -3, M4 PAM -20, M5 antag 8 and CHRM4 antagonist 54*.
Screening CCN(CC(=O)Nc1ccc(OC)cc1)C(=O)c1ccc(N2C(=O)CCC2=O)cc1 returned M5 PAM -2, CHRM4 agonist 1, M5 ag 1, M4 PAM -1, M5 antag 7 and CHRM4 antagonist 8.
For NC1=NC(=O)CC(C(=O)NCc2ccccc2)S1 (configuration not stated) the results were M5 PAM -2, CHRM4 agonist 2, M5 ag -5, M4 PAM 16*, M5 antag -4 and CHRM4 antagonist -16.
Screening O=C(Cc1ccccc1Cl)c1ccccc1 returned M5 PAM 9, CHRM4 agonist 1, M5 ag -2, M4 PAM 27*, M5 antag -2 and CHRM4 antagonist -15.

Compound activity as filed in PubChem BioAssay.
